Reference: ChEMBL document CHEMBL1153631, “On the role of topoisomerase I in mediating the cytotoxicity of 9-aminoacridine-based anticancer agents” (Bioorg Med Chem Lett, 2009)
Activity calls are given as the source filed them. The rule behind the calls is not given here.

Legend:
[1] = system: SK-MEL; assay: Cytotoxic activity against human SK-MEL cells after 48 hrs by fluorescent resazurin dye assay; type: functional, cell-based
[2] = system: MCF7; assay: Cytotoxic activity against human MCF7 cells after 48 hrs by fluorescent resazurin dye assay; type: functional, cell-based; conditions: MCF7, 48 h
[3] = system: REH; assay: Cytotoxic activity against human REH cells after 48 hrs by fluorescent resazurin dye assay; type: functional, cell-based
[4] = Cytotoxic activity against mouse Hepa-1c1c7 cells after 48 hrs by fluorescent resazurin dye assay; type: functional, cell-based; conditions: Hepa-1c1c7, 48 h
[5] = system: NCI-H460; assay: Cytotoxic activity against human H460 cells after 48 hrs by fluorescent resazurin dye assay; type: functional, cell-based; conditions: NCI-H460, 48 h
[6] = system: DU-145; assay: Cytotoxic activity against human DU145 cells after 48 hrs by fluorescent resazurin dye assay; type: functional, cell-based; conditions: DU-145, 48 h
[7] = system: HCT-116; assay: Cytotoxic activity against human HCT116 cells after 48 hrs by fluorescent resazurin dye assay; type: functional, cell-based; conditions: HCT-116, 48 h
[8] = Cytotoxic activity against human SU-8686 cells after 48 hrs by fluorescent resazurin dye assay; type: functional, cell-based; conditions: SU.86.86, 48 h
[9] = Cytotoxic activity against human OCL3 cells after 48 hrs by fluorescent resazurin dye assay; type: functional, cell-based; conditions: OCL3, 48 h
[10] = target: T1, DNA topoisomerase 1 (Homo sapiens) (UniProt P11387); assay: Inhibition of human topoisomerase 1-mediated relaxation of supercoiled plasmid O6#7 DNA at 100 uM after 30 mins by gel electrophoresis
T1 sequence (whole entry): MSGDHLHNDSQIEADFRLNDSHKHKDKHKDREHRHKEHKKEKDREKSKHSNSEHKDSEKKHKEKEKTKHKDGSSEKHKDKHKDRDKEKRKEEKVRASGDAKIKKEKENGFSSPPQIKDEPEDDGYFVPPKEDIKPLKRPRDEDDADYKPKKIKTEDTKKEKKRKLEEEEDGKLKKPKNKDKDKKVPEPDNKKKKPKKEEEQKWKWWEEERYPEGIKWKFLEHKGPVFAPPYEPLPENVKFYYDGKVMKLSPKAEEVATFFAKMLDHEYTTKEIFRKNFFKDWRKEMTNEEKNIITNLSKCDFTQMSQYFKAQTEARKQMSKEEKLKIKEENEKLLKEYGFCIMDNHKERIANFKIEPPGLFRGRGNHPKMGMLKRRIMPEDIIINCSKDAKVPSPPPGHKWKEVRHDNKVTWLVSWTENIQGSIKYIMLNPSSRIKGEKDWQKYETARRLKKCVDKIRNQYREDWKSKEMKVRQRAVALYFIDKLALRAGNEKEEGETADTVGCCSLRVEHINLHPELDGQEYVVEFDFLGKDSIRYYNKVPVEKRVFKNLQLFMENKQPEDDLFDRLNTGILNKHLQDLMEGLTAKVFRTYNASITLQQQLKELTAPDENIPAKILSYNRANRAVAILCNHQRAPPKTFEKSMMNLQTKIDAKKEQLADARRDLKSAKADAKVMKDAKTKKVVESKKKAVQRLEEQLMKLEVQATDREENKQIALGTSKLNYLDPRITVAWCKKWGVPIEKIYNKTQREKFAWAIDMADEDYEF
In short: (§1)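 Supercoiled plasmid incubated with 2 units topoisomerase I and test agent at 8 μM or at a final 50 or 100 μM. A no-enzyme lane was included. Supercoiled and relaxed DNA bands were resolved on a gel. Four experiments.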

[11] = target: T1, DNA topoisomerase 1 (Homo sapiens); assay: Induction of covalent topoisomerase 1-DNA adduct stabilization in human MIA PaCa cells at 20 uM after 1 hr by ICE assay; type: cell-based; conditions: 100 uM, in the assay text read “100 uM” for “20 uM”
In short: (§2)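 MiaPACA cells exposed to 20 or 100 μM agent for 1 h at 37 °C (vehicle 0.1% DMSO), then lysed with sarkosyl for the ICE bioassay. CsCl-purified DNA-positive gradient fractions were immunoblotted for topoisomerase I. Four independent experiments.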

[12] = system: HeLa; assay: Cytotoxicity against human HeLa cells at 10 to 40 uM by coomassie blue assay in presence of topoisomerase 1-directed siRNA
[13] = target: T1, DNA topoisomerase 1 (Homo sapiens); assay: Inhibition of human topoisomerase 1-mediated relaxation of supercoiled plasmid O6#7 DNA at 8 uM after 30 mins by gel electrophoresis; in short: as §1
[14] = target: T1, DNA topoisomerase 1 (Homo sapiens); assay: Induction of covalent topoisomerase 1-DNA adduct stabilization in human MIA PaCa cells at 100 uM after 1 hr by ICE assay; type: cell-based; in short: as §2
[15] = target: T1, DNA topoisomerase 1 (Homo sapiens); assay: Induction of covalent human topoisomerase 1-plasmid O6#7 DNA adduct stabilization assessed as appearance of nicked plasmid at 100 uM by agarose gel electrophoresis
In short: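 Supercoiled plasmid aliquots incubated 30 min at 37 °C with nuclear extract containing 50 units topoisomerase I and test agent at 1.6 μM or 100 μM; the DNA products were then examined.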

CCN(CC)C(=O)c1ccc2c(NCCc3c[nH]c4ccccc34)c3ccccc3nc2c1
EC50 [1]: 16 µM
EC50 [2]: 13.5 µM
EC50 [3]: 15.5 µM
EC50 [4]: 11.2 µM
EC50 [5]: 18.8 µM
EC50 [6]: 11.9 µM
EC50 [7]: 11.2 µM
EC50 [8]: 16.2 µM
EC50 [9]: 18.3 µM
Activity [10]: inactive
Activity [11]: Active

CN1CCN(C(=O)c2cccc3c(NCCc4c[nH]c5ccccc45)c4ccccc4nc23)CC1
EC50 [1]: 16.7 µM
EC50 [2]: 37.2 µM
EC50 [3]: 19.7 µM
EC50 [4]: 55.9 µM
EC50 [5]: 16 µM
EC50 [6]: 37.2 µM
EC50 [7]: 29 µM
EC50 [8]: 6.8 µM
EC50 [9]: 39.8 µM
Activity [10]: inactive
Activity [11]: Active

CC[C@@]1(O)C(=O)OCc2c1cc1n(c2=O)Cc2cc3ccccc3nc2-1
Activity [12]: inactive

COc1ccc2c(c1)-c1nn(CCCN(C)C)c3ccc([N+](=O)[O-])c(c13)N2
Activity [13]: Active

CN1CCN(C(=O)c2ccc3c(NCCc4c[nH]c5ccccc45)c4ccccc4nc3c2)CC1
EC50 [1]: 5.3 µM
EC50 [2]: 19.2 µM
EC50 [3]: 4.1 µM
EC50 [4]: 24.8 µM
EC50 [5]: 31.8 µM
EC50 [6]: 16.6 µM
EC50 [7]: 27.6 µM
EC50 [8]: 16.3 µM
EC50 [9]: 15.3 µM
Activity [10]: inactive

CN1CCN(C(=O)c2ccc3c(NC4CCN(Cc5ccccc5)CC4)c4ccccc4nc3c2)CC1
EC50 [1]: 14.6 µM
EC50 [2]: 25.7 µM
EC50 [3]: 21 µM
Activity [12]: Active
EC50 [4]: 26.9 µM
EC50 [5]: 38.5 µM
EC50 [6]: 32.4 µM
EC50 [7]: 29.2 µM
EC50 [8]: 21.2 µM
Activity [14]: Active
EC50 [9]: 20.3 µM
Activity [10]: inactive
Activity [15]: Active
